Measurements taken from ChEMBL document CHEMBL4765236, “Insights into the Antimicrobial Activity and Cytotoxicity of Engineered α-Helical Peptide Amphiphiles” (J Med Chem, 2016).
Calls of active or inactive are those of the source. No cut-off for these calls is given here.

Assays:
[1] = tested on: Staphylococcus aureus; test: Antibacterial activity against Staphylococcus aureus ATCC 29213 assessed as bacterial growth inhibition incubated for 18 to 24 hrs in presence of 1 mM MgCl2 by microtiter broth dilution method (reference value: 0.43 to > 71.5 uM); format: functional; details: time 18-24 hrs
[2] = tested on: Escherichia coli; test: Antibacterial activity against Escherichia coli O157:H7 CICC 21530 assessed as bacterial growth inhibition incubated for 18 to 24 hrs in presence of 150 mM NaCl by microtiter broth dilution method (reference value: 0.85 to > 71.5 uM); format: functional; details: time 18-24 hrs
[3] = tested on: Erythrocyte; test: Hemolytic activity against human red blood cells assessed as hemoglobin release at 64 uM measured after 1 hr by microplate reader analysis; format: ADME, cell-based
Summary of the method: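 Fresh heparinized human RBCs washed three times in 10 mM PBS pH 7.4 and resuspended to about 1% (v/v) (5.4 × 10^8 cells/mL). Mixed 1:1 with peptide in PBS for 1 h at 37 °C, then centrifuged. Supernatant hemoglobin read at A540. PBS set as 0% and 0.1% Triton X-100 as 100% hemolysis. MHC is the concentration causing 10% hemolysis.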

[4] = tested on: Escherichia coli; test: Antibacterial activity against Escherichia coli O157:H7 CICC 21530 assessed as bacterial growth inhibition incubated for 18 to 24 hrs in presence of 1 mM MgCl2 by microtiter broth dilution method (reference value: 0.85 to > 71.5 uM); format: functional; details: time 18-24 hrs
[5] = tested on: Cell membrane; test: Induction of inner membrane permeabilization in Escherichia coli O157:H7 CICC 21530 assessed as cytoplasmic beta-galactosidase release at 1 times MIC using ONPG as substrate by […]; format: subcellular
[6] = tested on: Staphylococcus aureus; test: Antibacterial activity against Staphylococcus aureus ATCC 29213 assessed as bacterial growth inhibition incubated for 18 to 24 hrs in presence of 6 mM NH4Cl by microtiter broth dilution method (reference value: 0.43 to > 71.5 uM); format: functional; details: time 18-24 hrs
[7] = tested on: Pseudomonas fluorescens; test: Antibacterial activity against Pseudomonas fluorescens CICC 21620 assessed as bacterial growth inhibition incubated for 18 to 24 hrs by microtiter broth dilution method; format: functional; details: time 18-24 hrs
Summary of the method: (§1)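 Log-phase cells (grown overnight at 37 °C, subcultured in MHB) diluted to 10^5 CFU/mL in MHB and mixed 1:1 with serial peptide dilutions prepared in 0.01% acetic acid/0.2% BSA. Incubated 37 °C for 18-24 h. MIC is the lowest concentration giving no growth by OD492. Reported as the average of 3-5 independent experiments.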

[8] = tested on: Salmonella enterica; test: Antibacterial activity against Salmonella choleraesuis ATCC 13312 assessed as bacterial growth inhibition incubated for 18 to 24 hrs by broth dilution method; format: functional; details: time 18-24 hrs
Summary of the method: (§2)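 Log-phase bacteria grown at 37 °C in MHB, diluted to 10^5 CFU/mL, mixed 1:1 with serial peptide dilutions (peptide diluted in 0.01% acetic acid, 0.2% BSA); 37 °C for 18-24 h. MIC read by OD492 as lowest concentration giving no growth; mean of 3-5 independent experiments.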

[9] = tested on: Escherichia coli; test: Antibacterial activity against Escherichia coli O157:H7 CICC 21530 assessed as bacterial growth inhibition incubated for 18 to 24 hrs by microtiter broth dilution method; format: functional; details: time 18-24 hrs; summary of the method: as §2
[10] = tested on: Staphylococcus aureus; test: Antibacterial activity against Staphylococcus aureus ATCC 29213 assessed as bacterial growth inhibition incubated for 18 to 24 hrs in presence of […] by microtiter broth dilution method (reference value: 0.43 to > 71.5 uM); format: functional; details: time 18-24 hrs
[11] = tested on: Escherichia coli; test: Antibacterial activity against Escherichia coli O157:H7 CICC 21530 assessed as bacterial growth inhibition incubated for 18 to 24 hrs in presence of 6 mM NH4Cl by microtiter broth dilution method (reference value: 0.85 to > 71.5 uM); format: functional; details: time 18-24 hrs
[12] = tested on: Escherichia coli; test: Antibacterial activity against Escherichia coli O157:H7 CICC 21530 assessed as bacterial growth inhibition incubated for 18 to 24 hrs in presence of 2 mM CaCl2 by microtiter broth dilution method (reference value: 0.85 to > 71.5 uM); format: functional; details: time 18-24 hrs
[13] = tested on: Salmonella enterica subsp. enterica serovar Paratyphi B; test: Antibacterial activity against Salmonella paratyphi B CICC 21495 assessed as bacterial growth inhibition incubated for 18 to 24 hrs by microtiter broth dilution method; format: functional; details: time 18-24 hrs; summary of the method: as §2
[14] = tested on: Salmonella paratyphi; test: Antibacterial activity against Salmonella paratyphi A CICC 20501 assessed as bacterial growth inhibition incubated for 18 to 24 hrs by microtiter broth dilution method; format: functional, Salmonella enterica subsp. enterica serovar Paratyphi A; details: Salmonella enterica, time 18-24 hrs; summary of the method: as §2
[15] = tested on: Vibrio parahaemolyticus; test: Antibacterial activity against Vibrio parahaemolyticus CICC 21617 assessed as bacterial growth inhibition incubated for 18 to 24 hrs by broth dilution method; format: functional; details: time 18-24 hrs; summary of the method: as §1
[16] = tested on: Candida albicans; test: Antifungal activity against Candida albicans ATCC 10231 assessed as fungal growth inhibition incubated for 18 to 24 hrs by microtiter broth dilution method; format: functional; details: time 18-24 hrs; summary of the method: as §1
[17] = tested on: Escherichia coli; test: Bactericidal activity against Escherichia coli O157:H7 CICC 21530 assessed as bacterial killing at 1 times MIC by time kill assay; format: functional, organism-based; details: time 1085.0 min, TDE = time-dependent effect
[18] = tested on: Cell membrane; test: Induction of cell membrane depolarization in Escherichia coli O157:H7 CICC 21530 assessed as increase in fluorescence intensity at 0.5 to 2 times MIC preincubated for 90 mins followed by KCl addition and measured after 15 to 30 mins by DiSC3-5 staining based fluorescence spectroscopic technique; format: subcellular; details: time 105-120 min
[19] = tested on: Salmonella typhimurium; test: Antibacterial activity against Salmonella typhimurium CMCC 51005 assessed as bacterial growth inhibition incubated for 18 to 24 hrs by microtiter broth dilution method; format: functional, Salmonella enterica subsp. enterica serovar Typhimurium; details: Salmonella enterica, time 18-24 hrs; summary of the method: as §1
[20] = tested on: RAW264.7; test: Antiinflammatory activity against mouse RAW264.7 cells assessed as inhibition of LPS-induced TNF-alpha production at 0.5 to 64 uM measured after 24 hrs by […] ELISA; format: functional, cell-based; details: dose 0.5-64 µM
Summary of the method: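 RAW264.7 cells plated at 1-2 × 10^5 cells/mL and stimulated with 500 ng/mL LPS with or without peptide (0.5-64 µM) for 24 h at 37 °C. Controls were untreated cells and LPS alone. TNF-α in the supernatant measured by ELISA. NO measured by Griess reagent (1% sulfanilamide, 0.1% naphthylethylenediamine, 5% phosphoric acid).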

[21] = Therapeutic index, ratio of MHC10 for human RBC to geometric mean of peptide MIC for Staphylococcus aureus ATCC 29213; format: toxicity; details: human red blood cells (RBC), pooled result: one value given for 9 cell lines, strains, targets or settings, read-out: TI
Summary of the method: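 Therapeutic index = MHC (peptide concentration giving 10% hemolysis of human RBCs, 1 h, 37 °C, A540) divided by geometric mean of MICs from broth microdilution (10^5 CFU/mL in MHB, 37 °C, 18-24 h, OD492).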

[22] = tested on: Escherichia coli; test: Antibacterial activity against Escherichia coli ATCC 35150 assessed as bacterial growth inhibition incubated for 18 to 24 hrs by microtiter broth dilution method; format: functional; details: time 18-24 hrs; summary of the method: as §1
[23] = tested on: Escherichia coli; test: Antibacterial activity against Escherichia coli O157:H7 CICC 21530 assessed as bacterial growth inhibition incubated for 18 to 24 hrs in presence of 4 mM FeCl3 by microtiter broth dilution method (reference value: 0.85 to > 71.5 uM); format: functional; details: time 18-24 hrs
[24] = tested on: Cell membrane; test: Induction of cell membrane disruption in Escherichia coli O157:H7 CICC 21530 assessed as propidium iodide-positive cells at 1 times MIC measured after 30 mins by flow cytometry analysis (reference value: 5.7 %); format: subcellular

Substance | MIC [1] [µM] | MIC [2] [µM] | Activity [3] | MIC [4] [µM] | Activity [5] | MIC [6] [µM] | MIC [7] [µM] | MIC [8] [µM] | MIC [9] [µM] | MIC [10] [µM] | MIC [11] [µM] | MIC [12] [µM] | MIC [13] [µM] | MIC [14] [µM] | MIC [15] [µM] | MIC [16] [µM] | Activity [17] | Activity [18] | MIC [19] [µM] | Activity [20] | also measured
H-WGRAFRRLVRRLARGLRR-NH2 | 1.74 | 13.9 | Non-Toxic | 6.97 | inactive | 1.74 | 55.8 | 13.9 | 6.97 | > 55.8 | 3.49 | 13.9 | 6.97 | 3.49 | 13.9 | 13.9 | Tde | Active | 13.9 | Active | selectivity ratio [21]: 11.8; MIC [22]: 13.9 µM; MIC [23]: > 55.8 µM
H-WLRAFRRLVRRLARGLRR-NH2 | 0.21 | 3.4 | Non-Toxic | 0.85 | Active | 0.43 | 0.43 | 1.7 | 0.85 | 55 | 0.85 | 3.4 | 0.85 | 0.43 | 1.7 | 3.4 | Tde | Active | 6.81 | Active | Activity [24]: 91.1%; selectivity ratio [21]: 59.1; MIC [22]: 1.7 µM; MIC [23]: 6.81 µM
H-WGRAFSRGVRRLARGGRG-NH2 | > 63.5 | 15.9 | Non-Toxic | 7.94 | inactive | > 63.5 | > 63.5 | 15.9 | 7.94 | > 63.5 | 7.94 | 15.9 | 15.9 | 15.9 | > 63.5 | > 63.5 | Tde | Active | > 63.5 | Active | selectivity ratio [21]: 2.16; MIC [22]: 31.8 µM; MIC [23]: > 63.5 µM
H-WGRAFRRGVRRLARGGRR-NH2 | 3.67 | 14.7 | Non-Toxic | 3.67 | inactive | 7.33 | 29.3 | 14.7 | 3.67 | > 58.6 | 3.67 | 7.33 | 3.67 | 7.33 | 29.3 | 29.3 | Tde | Active | > 58.6 | Active | selectivity ratio [21]: 8; MIC [22]: 29.3 µM; MIC [23]: > 58.6 µM
H-WGRAFSAGVHRLARGGRG-NH2 | > 67 | > 67 | Non-Toxic | 67 | inactive | > 67 | > 67 | 33.5 | 16.8 | > 67 | 8.35 | > 67 | > 67 | 33.5 | > 67 | > 67 | Tde | Active | > 67 | Active | selectivity ratio [21]: 1.26; MIC [22]: > 67 µM; MIC [23]: > 67 µM
H-WGRAFSAGVHRLANGGNG-NH2 | > 70.1 | > 70.1 | Non-Toxic | > 70.1 | inactive | > 70.1 | > 70.1 | > 70.1 | > 70.1 | > 70.1 | > 70.1 | > 70.1 | > 70.1 | > 70.1 | > 70.1 | > 70.1 | Tde | Active | > 70.1 | Active | selectivity ratio [21]: 1.08; MIC [22]: > 70.1 µM; MIC [23]: > 70.1 µM
H-WGEAFSAGVHRLANGGNG-NH2 | > 71.2 | > 71.2 | Non-Toxic | > 71.2 | inactive | > 71.2 | > 71.2 | > 71.2 | > 71.2 | > 71.2 | > 71.2 | > 71.2 | > 71.2 | > 71.2 | > 71.2 | > 71.2 | Tde | Active | > 71.2 | Active | Activity [24]: 22.9%; selectivity ratio [21]: 1; MIC [22]: > 71.2 µM; MIC [23]: > 71.2 µM
H-WLRAFRRLVRRLARLLRR-NH2 | 0.83 | > 53.2 | Non-Toxic | > 53.2 | inactive | 1.66 | 53.2 | 13.3 | 3.32 | > 53.2 | > 53.2 | > 53.2 | 3.32 | 6.65 | 6.65 | 26.6 | Tde | Active | > 53.2 | Active | selectivity ratio [21]: 5.88; MIC [22]: 26.6 µM; MIC [23]: > 53.2 µM
